≈ marks a conversion by molar mass, not a printed value. Blank lines part the entries; values can stand above or below the compound they belong to.
Tests used:
Citrobacter freundii = test: The compound was tested in vitro for minimum inhibitory concentration against Citrobacter Freundii BS-16; format: functional
Procedure, shortened: (§1)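 Agar dilution on Mueller-Hinton agar using 2-fold serial dilutions, giving final 128 to 0.0156 μg/mL (extended to 0.000977 μg/mL where needed). Inoculum was overnight broth culture diluted 100-fold, about 3×10^4 CFU/spot, applied by replicator. MIC read after overnight incubation at 36 °C.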

Escherichia coli [1] = test: The compound was tested in vitro for minimum inhibitory concentration against Escherichia coli ATCC 25922; format: functional; procedure, shortened: as §1
Escherichia coli [2] = test: Minimum inhibitory concentration required to inhibit the activity of Escherichia coli ATCC 25922; format: functional; procedure, shortened: as §1
Escherichia coli [3] = test: Minimum inhibitory concentration required to inhibit the activity of Escherichia coli UB1005; format: functional; procedure, shortened: as §1
Escherichia coli [4] = test: Minimum inhibitory concentration for inhibition of [14C]- Pen G binding to Escherichia coli UB1005; format: functional
Procedure, shortened: (§2)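 Membranes from sonicated E. coli UB1005 were solubilized. Binding to penicillin-binding proteins was measured as inhibition of [14C]penicillin G binding.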

Escherichia coli [5] = test: The compound was tested in vitro for minimum inhibitory concentration against Escherichia coli 257; format: functional; procedure, shortened: as §1
Enterococcus faecalis = test: The compound was tested in vitro for minimum inhibitory concentration against Enterococcus faecalis ATCC 29212; format: functional; procedure, shortened: as §1
Escherichia coli [6] = test: The compound was tested in vitro for minimum inhibitory concentration against Escherichia coli TEM-1; format: functional; procedure, shortened: as §1
Enterobacter cloacae = test: The compound was tested in vitro for minimum inhibitory concentration against Enterobacter cloacae P99; format: functional
Escherichia coli [7] = test: Inhibitory activity on replicative DNA biosynthesis in Escherichia coli H560 (permeabilised cells); format: functional, organism-based
Procedure, shortened: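 E. coli H560 cells permeabilized with toluene. ATP-dependent incorporation of [3H]thymidine into trichloroacetic acid-insoluble material was measured. IC50 taken as the concentration giving 50% inhibition.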

Micrococcus luteus = test: The compound was tested in vitro for minimum inhibitory concentration against Micrococcus luteus ATCC 9341; format: functional; procedure, shortened: as §1
Proteus mirabilis = test: The compound was tested in vitro for minimum inhibitory concentration against Proteus mirabilis 90; format: functional
Procedure, shortened: (§3)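 Proteus MICs by agar dilution on Mueller-Hinton medium containing 3% agar. Serial 2-fold dilutions gave final 128 to 0.0156 μg/mL (further to 0.000977 μg/mL). Inoculum was overnight broth diluted 100-fold, about 3×10^4 CFU/spot. Plates read after overnight incubation at 36 °C.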

Pseudomonas aeruginosa [8] = test: The compound was tested in vitro for minimum inhibitory concentration against Pseudomonas aeruginosa 18S/H; format: functional; procedure, shortened: as §1
Escherichia coli [9] = test: The compound was evaluated for the inhibition of [14C]- Pen G binding to Escherichia coli UB1005 penicillin-binding protein 1a 90 kDa.; procedure, shortened: as §2
Escherichia coli [10] = test: The compound was evaluated for the inhibition of [14C]- Pen G binding to Escherichia coli UB1005 penicillin-binding protein 1b 90 kDa.; procedure, shortened: as §2
Escherichia coli [11] = test: The compound was evaluated for the inhibition of [14C]- Pen G binding to Escherichia coli UB1005 penicillin-binding protein 2 66 kDa.; procedure, shortened: as §2
Escherichia coli [12] = test: The compound was evaluated for the inhibition of [14C]- Pen G binding to Escherichia coli UB1005 penicillin-binding protein 3 60 kDa.; procedure, shortened: as §2
Pseudomonas aeruginosa [13] = test: The compound was tested in vitro for minimum inhibitory concentration against Pseudomonas aeruginosa 8780; format: functional; procedure, shortened: as §1
Proteus vulgaris = test: The compound was tested in vitro for minimum inhibitory concentration against Proteus vulgaris 1028 BC; format: functional; procedure, shortened: as §3
Staphylococcus aureus [14] = test: The compound was tested in vitro for minimum inhibitory concentration against Staphylococcus aureus 67-0; format: functional; procedure, shortened: as §1
Staphylococcus aureus [15] = test: The compound was tested in vitro for minimum inhibitory concentration against Staphylococcus aureus 753; format: functional; procedure, shortened: as §1
Streptococcus pyogenes = test: The compound was tested in vitro for minimum inhibitory concentration against Streptococcus pyogenes; format: functional
Procedure, shortened: (§4)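 Streptococci tested by agar dilution on brain heart infusion agar with 20 units/mL bovine liver catalase. Final drug range 128 to 0.0156 μg/mL by 2-fold steps, extended to 0.000977 μg/mL when required. Inoculum about 3×10^4 CFU/spot from overnight broth diluted 100-fold. MIC after overnight incubation at 36 °C.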

Serratia marcescens = test: The compound was tested in vitro for minimum inhibitory concentration against Serratia marcescens 1071; format: functional; procedure, shortened: as §1
Streptococcus pneumoniae = test: The compound was tested in vitro for minimum inhibitory concentration against Streptococcus pneumoniae 6301; format: functional; procedure, shortened: as §4
Staphylococcus aureus [16] = test: The compound was tested in vitro for minimum inhibitory concentration against Staphylococcus aureus smith; format: functional; procedure, shortened: as §1
Klebsiella pneumoniae = test: The compound was tested in vitro for minimum inhibitory concentration against Klebsiella pneumoniae A; format: functional; procedure, shortened: as §1
Escherichia coli [17] = test: Minimum inhibitory concentration for inhibition of [14C]- Pen G binding to Escherichia coli UB1005.; format: functional
Procedure, shortened: (§5)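 Penicillin-binding protein assay using solubilized membranes from sonicated E. coli UB1005. Binding was read as inhibition of [14C]penicillin G binding to the PBPs.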

Escherichia coli [18] = test: The compound was evaluated for the inhibition of [14C]- Pen G binding to Escherichia coli UB1005 PBP1a 90 kDa.; format: functional; procedure, shortened: as §5
Escherichia coli [19] = test: The compound was evaluated for the inhibition of [14C]- Pen G binding to Escherichia coli UB1005 PBP1b 90 kDa.; format: functional; procedure, shortened: as §5
Escherichia coli [20] = test: The compound was evaluated for the inhibition of [14C]- Pen G binding to Escherichia coli UB1005 PBP3 60 kDa.; format: functional; procedure, shortened: as §5
Escherichia coli [21] = test: The compound was evaluated for the inhibition of [14C]- Pen G binding to Escherichia coli UB1005 PBP2 66 kDa.; format: functional; procedure, shortened: as §5

MIC (Citrobacter freundii): 0.125 µg/mL (≈ 0.148 µM) | MIC (Escherichia coli [1]): 0.063 µg/mL (≈ 0.0747 µM) | MIC (Escherichia coli [2]): 0.06 µg/mL (≈ 0.0712 µM) | MIC (Escherichia coli [3]): 1 µg/mL (≈ 1.19 µM) | MIC (Escherichia coli [4]): 1 µg/mL (≈ 1.19 µM) | MIC (Escherichia coli [5]): 0.063 µg/mL (≈ 0.0747 µM) | MIC (Enterococcus faecalis): 1 µg/mL (≈ 1.19 µM) | MIC (Escherichia coli [6]): 0.063 µg/mL (≈ 0.0747 µM) | MIC (Enterobacter cloacae): 0.63 µg/mL (≈ 0.747 µM) | IC50 (Escherichia coli [7]): 2 µg/mL (≈ 2.37 µM) | MIC (Micrococcus luteus): 1 µg/mL (≈ 1.19 µM) | MIC (Proteus mirabilis): 0.25 µg/mL (≈ 0.297 µM) | MIC (Pseudomonas aeruginosa [8]): 1 µg/mL (≈ 1.19 µM) | Inhibitory concentration (Escherichia coli [9]): 100 µg/mL | Inhibitory concentration (Escherichia coli [10]): 10 µg/mL | Inhibitory concentration (Escherichia coli [11]): > 100 µg/mL | Inhibitory concentration (Escherichia coli [12]): < 0.1 µg/mL | MIC (Pseudomonas aeruginosa [13]): 1 µg/mL (≈ 1.19 µM) | MIC (Proteus vulgaris): 0.125 µg/mL (≈ 0.148 µM) | MIC (Staphylococcus aureus [14]): 4 µg/mL (≈ 4.75 µM) | MIC (Staphylococcus aureus [15]): 4 µg/mL (≈ 4.75 µM) | MIC (Streptococcus pyogenes): 0.25 µg/mL (≈ 0.297 µM) | MIC (Serratia marcescens): 0.5 µg/mL (≈ 0.593 µM) | MIC (Streptococcus pneumoniae): 0.25 µg/mL (≈ 0.297 µM) | MIC (Staphylococcus aureus [16]): 1 µg/mL (≈ 1.19 µM) | MIC (Klebsiella pneumoniae): 0.25 µg/mL (≈ 0.297 µM)
Structure (SMILES): CC(C)(O/N=C(\C(=O)N[C@@H]1C(=O)N2C(C(=O)O)=C(COC(=O)N3CCN(c4cc5c(cc4F)c(=O)c(C(=O)O)cn5C4CC4)CC3)CS[C@H]12)c1csc(N)n1)C(=O)O

MIC (Escherichia coli [17]): 1 µg/mL (≈ 1.55 µM)
Structure (SMILES): CCN1CCN(C(=O)N[C@@H](C(=O)N[C@@H]2C(=O)N3C(C(=O)O)=C(CSc4nnnn4C)CS[C@H]23)c2ccc(O)cc2)C(=O)C1=O [CEFOPERAZONE]
Inhibitory concentration (Escherichia coli [18]): 10 µg/mL | Inhibitory concentration (Escherichia coli [19]): 10 µg/mL | Inhibitory concentration (Escherichia coli [20]): < 0.1 µg/mL | Inhibitory concentration (Escherichia coli [21]): 2 µg/mL

Source: ChEMBL document CHEMBL1125212, “Dual-action cephalosporins: cephalosporin 3'-quinolone carbamates” (J Med Chem, 1991)
